IDH1 mut inh: IDH1 R132H (human) inhibition | IDH1 R132H reductase, diaphorase/resazurin fluorescence, 60 min | O75874 | 70,000 tested, 0.18% active | inhibition, % at 10 µM; in the data active = inhibition above about 34%; inconclusive = no clear call, values can overlap the other calls; inactive = below about 11%;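 also: 0% = DMSO and 100% = no enzyme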
Target sequence (O75874 whole entry R132H): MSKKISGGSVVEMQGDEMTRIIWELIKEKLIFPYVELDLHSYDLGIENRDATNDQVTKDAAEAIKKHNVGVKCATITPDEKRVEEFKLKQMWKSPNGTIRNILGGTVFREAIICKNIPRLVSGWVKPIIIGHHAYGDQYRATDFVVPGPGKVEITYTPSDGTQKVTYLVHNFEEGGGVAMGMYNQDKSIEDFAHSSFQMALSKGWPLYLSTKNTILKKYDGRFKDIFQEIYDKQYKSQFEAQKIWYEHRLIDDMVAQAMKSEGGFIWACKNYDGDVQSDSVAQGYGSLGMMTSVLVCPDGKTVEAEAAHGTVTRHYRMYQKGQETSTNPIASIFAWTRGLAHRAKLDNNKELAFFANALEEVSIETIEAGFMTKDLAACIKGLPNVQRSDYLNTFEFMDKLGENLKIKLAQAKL
T cruzi growth-1: T. cruzi proliferation inhibition | T. cruzi beta-gal in NIH3T3, GalScreen luminescence, 90 h | 77,000 tested, 5.9% active | inhibition, % at 8.34 µM;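 active = mean inhibition above about 93%, with at least 55% of replicates each passing it, limit read from the data, passing the limit was not always enough; inconclusive = only one of those two conditions holds; inactive = neither condition holds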
KDM4C inh: blocks human GASC-1 (KDM4C) demethylase activity | 96,000 tested, 0.15% active | GST-KDM4C 2-372, H3K9me3 peptide, LANCE TR-FRET | Q9H3R0 | AID 720574 | inhibition, % at 12.5 µM;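 active = mean replicate inhibition above about 25%, with at least 55% of replicates also reaching it, limit read from the data, passing the limit was not always enough; inconclusive = only one of those two conditions met; inactive = neither condition met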
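material = GST-tagged GASC-1 (JMJD2C) catalytic fragment, aa 2-372 | amount = enzyme final amount 10 nM | medium = HEPES buffer, pH 7.5, plus ascorbate | also added = H3K9me3 peptide substrate, Fe(II), 2-oxoglutarate | dosing = single dose | times = 30 min demethylation and 1 h detection at room temperature | detection = LANCE TR-FRET | read-out basis = Fall in 671/618 emission ratio as inhibition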
T cruzi growth-2: Trypanosoma cruzi proliferation inhibition. inhibition, % at 8.35 µM. shares compounds with T cruzi growth-1. 5,600 tested, 72% active. T. cruzi beta-gal in NIH3T3, GalScreen luminescence, 90 h;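 active = mean replicate inhibition above about 95% and at least 55% of replicates individually reaching it, limit read from the data; inconclusive = only one of the two criteria is met; inactive = neither criterion is met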
T cruzi growth-3: Trypanosoma cruzi proliferation inhibition; T. cruzi beta-gal in NIH3T3, GalScreen luminescence, 90 h; shares compounds with T cruzi growth-1; 5,600 tested, 21% active; inhibition, % at 2.09 µM;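 active = mean inhibition above about 95%, with at least 55% of replicates also reaching it, limit read from the data; inconclusive = meets just one of the two conditions; inactive = meets neither condition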;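 also: plate controls were neutral control median for no effect and positive control median for full effect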
3T3 cytotox: cytotoxicity in mouse NIH/3T3 fibroblasts; cytotoxicity (signal decrease), % at 8.35 µM; shares compounds with T cruzi growth-1; 5,600 tested, 14% active; NIH/3T3 viability, CellTiter-Glo ATP luminescence, 90 h;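 active = mean signal decrease across replicates above about 35% based on untreated-well scatter, with enough replicates individually passing, limit read from the data; inconclusive = no rule stated though some were filed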;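 also: 0% = median of neutral control wells and 100% = median of positive control wells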
NIH3T3 tox 2: cytotoxicity in mouse NIH/3T3 fibroblasts | shares compounds with T cruzi growth-1 | NIH/3T3 viability, CellTiter-Glo ATP luminescence, 90 h | inhibition, % at 24.9 µM | 5,600 tested, 56% active | AID 651744;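 active = mean loss of cell viability signal at or above a set limit, and enough replicates individually reaching it; inconclusive = meets only the mean limit or only the replicate share; inactive = meets neither condition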;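 also: 0% = median of neutral control wells and 100% = median of positive control wells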
* hit, by the source's call. Shown is part of a subset that was picked to be rich in hits.

Screening O=C(C[C@@H]1C=C[C@H](NS(=O)(=O)c2ccc(F)cc2)[C@H](CO)O1)N1CCC(Cc2ccccc2)CC1 returned IDH1 mut inh -0.2, T cruzi growth-1 42.1 and KDM4C inh -2.7.
C[C@H]1CN([C@@H](C)CO)C(=O)c2cccc(NC(=O)c3nc4ccccc4s3)c2O[C@@H]1CN(C)Cc1ccccc1 was read as T cruzi growth-1 77.3 and KDM4C inh -2.0.
O=C(CSc1nnc(-c2ccccc2)n1-c1ccccc1)Nc1cccc(Br)c1 was read as IDH1 mut inh 0.1.
Screening COc1ccc(NC(=O)CSc2nc3ccccc3c(=O)n2-c2ccc(C)cc2)c(OC)c1 returned IDH1 mut inh 0.0.
Screening Cc1cc(Cl)cc(Cl)c1OCC(=O)Nc1ccc(Cl)c(-c2nc3ncccc3o2)c1 returned IDH1 mut inh 0.1.
`Cc1ccc(S(=O)(=O)N(C)C[C@H]2Oc3c(cccc3N(C)C)C(=O)N([C@H](C)CO)C[C@@H]2C)cc1` gave IDH1 mut inh -5.3, T cruzi growth-1 inconclusive, KDM4C inh -1.0, T cruzi growth-2 98.7*, T cruzi growth-3 15.2, 3T3 cytotox 8.2 and NIH3T3 tox 2 27.8*.
C[C@@H]1CN([C@H](C)CO)C(=O)c2cc(NC(=O)Nc3ccc(C(F)(F)F)cc3)ccc2O[C@@H](C)CCCCO[C@@H]1CN(C)C(=O)C1CCCCC1 was read as T cruzi growth-1 120.9*, KDM4C inh -0.1, T cruzi growth-2 91.8, T cruzi growth-3 115.6*, 3T3 cytotox -12.4 and NIH3T3 tox 2 23.5.
COc1ccccc1NC(=O)N1CC[C@@H]2[C@H]1c1cc(-c3cccc(F)c3)ccc1N(C)[C@H]2CO was read as T cruzi growth-1 39.8 and KDM4C inh -6.4.
Screening C[C@H]1CN([C@@H](C)CO)C(=O)c2ccccc2-c2ccccc2CO[C@H]1CN(C)S(=O)(=O)c1ccc(F)cc1 returned T cruzi growth-1 0.1 and KDM4C inh -0.5.
For CN(C)CC#Cc1ccc([C@H]2[C@@H](CO)N(C(=O)C3CCCC3)[C@H]2C#N)cc1 the results were T cruzi growth-1 24.6 and KDM4C inh -1.6.
Screening CC(C)NC(=O)N1[C@H](C#N)[C@@H](c2ccc(C#CC3CCCCC3)cc2)[C@H]1CO returned T cruzi growth-1 53.6 and KDM4C inh 2.0.
For NC(=O)COc1ccc(/C=N/NC(=O)c2ccccc2O)cc1 the results were IDH1 mut inh 0.1.
For CC(=O)c1ccc(N2CCN(C(=S)Nc3ccc(S(=O)(=O)Nc4ncccn4)cc3)CC2)cc1 the results were IDH1 mut inh 0.1.
For C[C@H](CO)N1C[C@H](C)[C@H](CN(C)C(=O)Cc2ccncc2)Oc2cc(C#CC3CCCCC3)ccc2S1(=O)=O the results were IDH1 mut inh inconclusive, T cruzi growth-1 85.7 and KDM4C inh -2.0.
`CCC(=O)N1CCCCN2[C@@H](CO)[C@H](c3ccc(/C=C/c4ccccc4)cc3)[C@@H]2C1` gave T cruzi growth-1 115.8*, KDM4C inh -0.8, T cruzi growth-2 106.0*, T cruzi growth-3 37.4, 3T3 cytotox 42.8* and NIH3T3 tox 2 104.5*.
C[C@H](CO)N1C[C@H](C)[C@H](CN(C)Cc2ccc3c(c2)OCO3)OCCCC[C@H](C)Oc2ccc(NC(=O)c3ccncc3)cc2C1=O was read as IDH1 mut inh 3.4, T cruzi growth-1 61.8 and KDM4C inh 6.3.
For Cc1ccc(S(=O)(=O)N(C)C[C@@H]2OCCCC[C@H](C)Oc3ccc(NC(=O)NC4CCCCC4)cc3C(=O)N([C@@H](C)CO)C[C@@H]2C)cc1 the results were IDH1 mut inh 1.2, T cruzi growth-1 101.5*, KDM4C inh -0.6, T cruzi growth-2 106.5*, T cruzi growth-3 92.8, 3T3 cytotox 2.5 and NIH3T3 tox 2 0.7.
Screening CC(C)CC#Cc1ccc2c(c1)O[C@@H](CN(C)Cc1ccc(F)cc1)[C@H](C)CN([C@H](C)CO)S2(=O)=O returned IDH1 mut inh -0.9, T cruzi growth-1 48.8 and KDM4C inh -0.4.
Screening N#C[C@H]1[C@H](c2ccc(-c3ccccc3F)cc2)[C@H](CO)N1C(=O)c1ccccn1 returned T cruzi growth-1 21.4 and KDM4C inh 4.5.
Screening C[C@@H]1CN([C@@H](C)CO)C(=O)c2ccccc2-c2ccccc2CO[C@@H]1CN(C)S(=O)(=O)c1ccc(F)cc1 returned IDH1 mut inh -0.4, T cruzi growth-1 16.1 and KDM4C inh -1.1.
Screening Cc1ccc(NC(=O)CSc2ncccn2)cc1Cl returned IDH1 mut inh -0.3.
Screening C[C@H]1CN([C@@H](C)CO)C(=O)c2cc(-c3ccc(C#N)cc3)cnc2O[C@@H]1CN(C)C(=O)Nc1ccccc1 returned IDH1 mut inh -1.5, T cruzi growth-1 39.1 and KDM4C inh -1.0.
`O=C(Nc1ccc(F)cc1)N1CCCCN2[C@H](CO)[C@H](c3ccc(-c4ccccc4F)cc3)[C@H]2C1` gave T cruzi growth-1 54.4.
Screening CS(=O)(=O)N(CC(=O)Nc1cccc([N+](=O)[O-])c1)Cc1ccc(Cl)cc1 returned IDH1 mut inh -0.1.
`Cc1ccc(-c2cnc3c(c2)C(=O)N([C@@H](C)CO)C[C@H](C)[C@@H](CN(C)CC2CCCC2)O3)cc1` gave IDH1 mut inh -0.6, T cruzi growth-1 102.9*, KDM4C inh -1.5, T cruzi growth-2 107.7*, T cruzi growth-3 43.2, 3T3 cytotox inconclusive and NIH3T3 tox 2 104.5*.
Screening CCCC#Cc1ccc([C@H]2[C@@H](CO)N(C(=O)C3CCCCC3)[C@H]2C#N)cc1 returned IDH1 mut inh -0.5, T cruzi growth-1 91.5 and KDM4C inh 2.4.
`C[C@@H]1CN([C@H](C)CO)C(=O)c2cc(C#CC3CCCCC3)cnc2O[C@@H]1CN(C)S(=O)(=O)c1ccccc1` gave IDH1 mut inh 0.1, T cruzi growth-1 inconclusive, KDM4C inh -0.5, T cruzi growth-2 105.8*, T cruzi growth-3 75.9, 3T3 cytotox 11.9 and NIH3T3 tox 2 91.1*.
`Cc1ccc([N+](=O)[O-])cc1N(CC(=O)Nc1ccc(Cl)cc1)S(C)(=O)=O` gave IDH1 mut inh 0.5.
`CO[C@H]1CN(C)C(=O)c2cc(NC(=O)c3ccccc3F)ccc2OC[C@H](C)N(C(=O)c2ccccc2F)C[C@@H]1C` gave IDH1 mut inh 0.1, T cruzi growth-1 12.8 and KDM4C inh -0.1.

From PubChem BioAssay
